Data from ChEMBL document CHEMBL1125571, “Potent inhibitors of platelet aggregation based upon the Arg-Gly-Asp-Phe sequence of fibrinogen. A proposal on the nature of the binding interaction between the Asp-carboxylate of RGDX mimetics and the platelet GP IIb-IIIa receptor” (J Med Chem, 1992).
Each block holds one molecule with its values, some of them ahead of it.

Assays:
[1] = molecular target: T1, Integrin alpha-IIb/beta-3 (Homo sapiens, UniProt P05106+P08514); test: Inhibition of Fibrinogen receptor binding; type: protein-complex assay
[2] = molecular target: T1, Integrin alpha-IIb/beta-3; test: Inhibition of platelet aggregation (PRP) (inactive); type: functional
Outline: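 Aggregation of platelets in platelet-rich plasma was induced with ADP, and inhibition of this aggregation was measured.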

[3] = molecular target: T1, Integrin alpha-IIb/beta-3; test: Inhibition of 125 I-Fibrinogen binding to Fibrinogen receptor (inactive); type: protein-complex assay
[4] = molecular target: T1, Integrin alpha-IIb/beta-3; test: Inhibition of 125 I-Fibrinogen binding to Fibrinogen receptor; type: protein-complex assay

T1 sequence (P05106 27-788 limits assumed): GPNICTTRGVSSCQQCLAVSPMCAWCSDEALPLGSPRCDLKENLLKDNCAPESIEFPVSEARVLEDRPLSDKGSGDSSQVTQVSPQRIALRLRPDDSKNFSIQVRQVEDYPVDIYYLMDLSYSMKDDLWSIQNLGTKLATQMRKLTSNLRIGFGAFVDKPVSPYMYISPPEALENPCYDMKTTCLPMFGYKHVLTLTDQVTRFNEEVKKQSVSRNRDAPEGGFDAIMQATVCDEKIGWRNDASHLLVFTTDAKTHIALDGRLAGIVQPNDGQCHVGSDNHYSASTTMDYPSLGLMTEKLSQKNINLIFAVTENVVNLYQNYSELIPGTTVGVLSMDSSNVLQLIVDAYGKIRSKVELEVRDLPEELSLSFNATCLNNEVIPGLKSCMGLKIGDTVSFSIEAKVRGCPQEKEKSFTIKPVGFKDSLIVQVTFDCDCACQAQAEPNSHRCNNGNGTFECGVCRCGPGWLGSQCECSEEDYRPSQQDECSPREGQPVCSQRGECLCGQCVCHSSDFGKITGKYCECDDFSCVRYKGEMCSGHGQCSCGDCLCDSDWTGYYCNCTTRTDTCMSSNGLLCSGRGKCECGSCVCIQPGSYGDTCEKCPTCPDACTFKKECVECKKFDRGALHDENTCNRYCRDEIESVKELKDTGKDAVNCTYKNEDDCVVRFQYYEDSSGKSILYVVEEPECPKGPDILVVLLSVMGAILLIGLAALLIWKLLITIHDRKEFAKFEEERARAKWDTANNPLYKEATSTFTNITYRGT
T1 sequence (P08514 32-887 limits assumed): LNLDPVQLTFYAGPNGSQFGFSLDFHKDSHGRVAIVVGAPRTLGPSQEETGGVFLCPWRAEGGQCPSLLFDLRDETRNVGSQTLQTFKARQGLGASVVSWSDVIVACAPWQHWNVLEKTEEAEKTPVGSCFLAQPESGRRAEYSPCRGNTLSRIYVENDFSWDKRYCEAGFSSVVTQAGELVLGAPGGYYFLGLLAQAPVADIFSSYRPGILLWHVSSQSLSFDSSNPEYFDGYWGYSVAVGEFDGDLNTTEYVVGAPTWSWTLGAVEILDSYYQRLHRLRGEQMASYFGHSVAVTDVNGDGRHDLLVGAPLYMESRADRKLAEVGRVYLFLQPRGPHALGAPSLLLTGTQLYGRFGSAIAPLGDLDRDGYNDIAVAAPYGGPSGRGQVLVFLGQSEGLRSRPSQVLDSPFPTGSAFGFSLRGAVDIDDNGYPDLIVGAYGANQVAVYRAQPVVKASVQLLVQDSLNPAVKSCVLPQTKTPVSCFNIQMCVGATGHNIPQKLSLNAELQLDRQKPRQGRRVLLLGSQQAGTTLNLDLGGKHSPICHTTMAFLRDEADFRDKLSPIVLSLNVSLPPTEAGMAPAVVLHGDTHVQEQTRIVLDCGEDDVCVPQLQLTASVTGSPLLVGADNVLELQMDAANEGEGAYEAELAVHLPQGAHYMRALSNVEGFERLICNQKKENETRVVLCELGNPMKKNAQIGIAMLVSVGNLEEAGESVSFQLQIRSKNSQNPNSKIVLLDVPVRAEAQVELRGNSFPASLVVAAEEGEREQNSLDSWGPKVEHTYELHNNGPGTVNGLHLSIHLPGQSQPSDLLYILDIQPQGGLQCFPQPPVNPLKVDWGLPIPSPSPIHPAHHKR
T1 sequence (P08514 891-1039 limits assumed): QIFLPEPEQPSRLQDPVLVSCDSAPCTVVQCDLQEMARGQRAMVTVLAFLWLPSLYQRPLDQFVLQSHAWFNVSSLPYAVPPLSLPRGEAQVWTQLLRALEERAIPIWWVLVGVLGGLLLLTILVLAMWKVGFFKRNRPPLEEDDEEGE

IC50 [1]: 600 nM
Compound: N=C(N)NCCCCCCCC(=O)N[C@@H](CC(=O)O)C(=O)N[C@@H](Cc1ccccc1)C(=O)O

IC50 [1]: 30000 nM
Compound: N=C(N)NCCCCCCCC(=O)N[C@@H](CC(=O)O)C(=O)NCCc1ccccc1

IC50 [2]: Not Active | IC50 [3]: Not Active
Compound: N=C(N)NCCCCCCCC(=O)N[C@@H](CC1N=NN=N1)C(=O)N[C@@H](Cc1ccccc1)C(=O)O

IC50 [4]: 2000 nM
Compound: N=C(N)NCCCCCCCC(=O)N[C@@H](CC(=O)O)C(=O)N[C@@H](Cc1ccccc1)C1N=NN=N1
